Source: publication PMC5148670 (Journal of medicinal chemistry, 2016)
Changes are numbered by the printed parent chain. Where two headings read alike, the source gives them in different places.

What was measured:
[1] = test system: SETD8; settings: cited from earlier work
[2] = target: T1, SETD8 (Homo sapiens, UniProt Q9NQR1); assay: Mass spectrometry of covalent modification, wild-type SETD8; type: binding; settings: for covalent adduct formation by MS: purified SETD8 with full SET domain, 3 hours incubation
T1 sequence (Q9NQR1 232-393): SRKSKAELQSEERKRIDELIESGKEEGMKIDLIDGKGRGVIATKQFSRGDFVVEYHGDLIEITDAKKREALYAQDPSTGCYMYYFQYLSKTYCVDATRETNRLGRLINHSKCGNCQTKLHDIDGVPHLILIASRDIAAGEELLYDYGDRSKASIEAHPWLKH
In short: (§1)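 Catalytic domain of SETD8 (wild type, C311S or C343S; the C311S protein carried a His tag) at 7 μM was incubated with 20–200 μM test compound in water for over 3 h. Samples were analysed by electrospray LC/MS time-of-flight to detect covalent adducts. Masses of each protein without compound were recorded as controls.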

[3] = target: T1, SETD8; assay: SETD8 scintillation proximity assay; type: biochemical
[4] = target: SMYD2 (Homo sapiens, UniProt Q9NRG4); assay: Mass spectrometry of covalent labeling, SMYD2; type: binding
[5] = test system: H4K20me mark in HeLa cells; assay: H4K20me mark in HeLa cells; type: cell-based; settings: up to 10μM
[6] = target: T2, C311S mutant of SETD8 (Homo sapiens, UniProt Q9NQR1, C311S); assay: Mass spectrometry of covalent modification, SETD8 C311S mutant; type: binding
T2 sequence (Q9NQR1 232-393 C311S): T1 sequence (Q9NQR1 232-393) with C80S
In short: as §1

[7] = target: T1, SETD8; assay: Residual enzymatic activity of the purified 3-SETD8 adduct; type: biochemical; settings: purified monomer and dimer of 3-SETD8 adduct
In short: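 SETD8 was incubated with the covalent test compound until adduct formation was complete by MS. The adduct was purified by gel filtration, giving monomer and dimer forms that interconvert. Each form was then tested in the enzymatic assay and compared with wild-type SETD8.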

[8] = target: T3, C343S mutant of SETD8 (Homo sapiens, UniProt Q9NQR1, C343S); assay: Mass spectrometry of covalent modification, SETD8 C343S mutant; type: binding
T3 sequence (Q9NQR1 232-393 C343S): T1 sequence (Q9NQR1 232-393) with C112S
In short: as §1

[9] = target: T4, SMYD3 (Homo sapiens, UniProt Q9H7B4); assay: Mass spectrometry of covalent labeling, SMYD3; type: binding
T4 sequence (Q9H7B4 1-428): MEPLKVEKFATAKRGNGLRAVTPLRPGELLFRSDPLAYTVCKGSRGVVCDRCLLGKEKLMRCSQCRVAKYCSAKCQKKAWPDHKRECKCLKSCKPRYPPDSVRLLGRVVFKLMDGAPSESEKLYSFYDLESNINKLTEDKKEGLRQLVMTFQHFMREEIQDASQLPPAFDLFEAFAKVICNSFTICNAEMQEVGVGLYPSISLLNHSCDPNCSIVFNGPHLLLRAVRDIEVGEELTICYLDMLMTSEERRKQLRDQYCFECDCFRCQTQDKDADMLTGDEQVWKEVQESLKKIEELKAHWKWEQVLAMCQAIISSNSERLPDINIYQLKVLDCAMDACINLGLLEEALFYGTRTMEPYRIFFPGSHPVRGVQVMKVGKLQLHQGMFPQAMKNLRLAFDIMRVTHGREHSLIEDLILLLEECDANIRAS

[10] = target: PRC2 (Homo sapiens, UniProt Q15910); assay: Mass spectrometry of covalent labeling, PRC2; type: binding
[11] = test system: 28 other methyltransferases; assay: Methyltransferase selectivity assays; type: biochemical

Sequence of SMYD2 (Q9NRG4 whole entry, species assumed): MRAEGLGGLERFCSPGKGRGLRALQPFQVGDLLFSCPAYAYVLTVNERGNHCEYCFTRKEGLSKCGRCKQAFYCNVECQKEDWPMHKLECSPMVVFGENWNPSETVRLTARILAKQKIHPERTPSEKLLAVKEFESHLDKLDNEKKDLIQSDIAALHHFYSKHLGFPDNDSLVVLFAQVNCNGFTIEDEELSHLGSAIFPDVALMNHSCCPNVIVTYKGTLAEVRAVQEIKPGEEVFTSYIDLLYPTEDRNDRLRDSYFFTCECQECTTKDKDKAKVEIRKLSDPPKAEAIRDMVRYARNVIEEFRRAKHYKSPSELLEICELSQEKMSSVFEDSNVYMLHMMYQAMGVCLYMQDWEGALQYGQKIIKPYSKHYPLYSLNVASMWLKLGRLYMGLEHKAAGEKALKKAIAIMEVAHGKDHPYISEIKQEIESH
Sequence of PRC2 (Q15910 whole entry): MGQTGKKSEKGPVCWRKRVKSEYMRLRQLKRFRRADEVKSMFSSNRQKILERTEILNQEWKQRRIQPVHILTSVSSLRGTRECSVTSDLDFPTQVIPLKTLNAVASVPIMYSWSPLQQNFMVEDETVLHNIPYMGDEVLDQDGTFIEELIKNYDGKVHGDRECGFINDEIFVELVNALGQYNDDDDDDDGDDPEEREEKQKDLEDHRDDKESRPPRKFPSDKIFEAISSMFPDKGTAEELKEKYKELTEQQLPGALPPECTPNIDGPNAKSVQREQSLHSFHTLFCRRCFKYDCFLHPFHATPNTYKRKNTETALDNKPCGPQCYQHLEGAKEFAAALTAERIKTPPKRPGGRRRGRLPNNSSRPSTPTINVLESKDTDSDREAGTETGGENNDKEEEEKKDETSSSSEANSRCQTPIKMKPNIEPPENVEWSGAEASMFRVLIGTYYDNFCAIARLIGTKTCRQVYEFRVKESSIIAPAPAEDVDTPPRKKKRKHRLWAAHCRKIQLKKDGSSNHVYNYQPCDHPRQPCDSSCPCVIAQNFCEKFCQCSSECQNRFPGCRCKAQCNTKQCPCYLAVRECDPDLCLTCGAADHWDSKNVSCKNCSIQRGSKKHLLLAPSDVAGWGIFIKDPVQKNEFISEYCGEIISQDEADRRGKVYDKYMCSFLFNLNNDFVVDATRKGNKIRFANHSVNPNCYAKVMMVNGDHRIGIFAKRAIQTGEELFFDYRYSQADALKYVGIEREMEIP
Sequence of PRC2 (O75530 whole entry partner): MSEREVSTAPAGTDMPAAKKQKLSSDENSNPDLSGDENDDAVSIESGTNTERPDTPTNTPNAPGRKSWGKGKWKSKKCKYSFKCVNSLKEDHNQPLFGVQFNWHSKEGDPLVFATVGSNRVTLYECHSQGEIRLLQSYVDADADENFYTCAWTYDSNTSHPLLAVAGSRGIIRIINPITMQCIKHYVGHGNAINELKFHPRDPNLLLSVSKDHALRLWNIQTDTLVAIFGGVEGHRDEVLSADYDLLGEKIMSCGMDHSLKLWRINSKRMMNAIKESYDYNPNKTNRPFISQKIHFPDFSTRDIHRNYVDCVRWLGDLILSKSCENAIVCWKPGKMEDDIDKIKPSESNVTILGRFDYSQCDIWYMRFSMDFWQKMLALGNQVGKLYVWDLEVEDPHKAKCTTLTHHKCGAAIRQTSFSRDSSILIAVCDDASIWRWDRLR
Sequence of PRC2 (Q15022 whole entry partner): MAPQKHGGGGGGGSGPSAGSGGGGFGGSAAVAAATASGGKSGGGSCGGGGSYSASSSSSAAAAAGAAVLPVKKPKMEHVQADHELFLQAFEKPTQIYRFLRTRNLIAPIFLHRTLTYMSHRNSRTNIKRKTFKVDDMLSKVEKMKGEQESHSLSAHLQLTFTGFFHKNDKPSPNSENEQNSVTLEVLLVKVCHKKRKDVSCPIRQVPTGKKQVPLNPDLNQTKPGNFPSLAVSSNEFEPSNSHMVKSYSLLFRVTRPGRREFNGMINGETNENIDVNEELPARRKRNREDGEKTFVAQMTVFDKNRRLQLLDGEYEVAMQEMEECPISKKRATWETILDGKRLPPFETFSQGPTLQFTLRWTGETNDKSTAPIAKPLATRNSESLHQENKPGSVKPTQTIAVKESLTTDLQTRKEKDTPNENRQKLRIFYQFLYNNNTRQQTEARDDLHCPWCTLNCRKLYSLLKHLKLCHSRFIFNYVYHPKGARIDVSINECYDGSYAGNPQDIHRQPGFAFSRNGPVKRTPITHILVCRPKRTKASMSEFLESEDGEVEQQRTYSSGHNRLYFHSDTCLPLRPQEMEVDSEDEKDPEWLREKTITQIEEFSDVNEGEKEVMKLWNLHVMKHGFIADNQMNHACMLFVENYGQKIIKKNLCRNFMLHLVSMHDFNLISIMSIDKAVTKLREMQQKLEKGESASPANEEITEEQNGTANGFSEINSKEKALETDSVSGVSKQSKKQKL

| Molecule | mechanism of action [1] | IC50 ([1]; read-out: potency in vitro) [µM] | covalent adduct formation by MS [2] | activity in the SETD8 biochemical assay [3] | labeling by MS analysis [4] | reduction in the H4K20me mark [5] | covalent adduct formation by MS [6] | covalent modification of SETD8 in presence of glutathione ([2]; 5 mM glutathione (GSH)) | enzymatic activity retained by adduct relative to wild-type SETD8 [7] | covalent adduct formation by MS [8] | labeling by MS analysis [9] | labeling by MS analysis [10] | Hillslope ([3]; incubation with SETD8 for 1 or 5 hours, both incubation times) | selectivity for SETD8 over other methyltransferases [11] | selectivity for SETD8 over other methyltransferases ([11]; listed as MS453) |
| --- | --- | --- | --- | --- | --- | --- | --- | --- | --- | --- | --- | --- | --- | --- | --- |
| nauhoic acid A | SAM-competitive | 6.5 | – | – | – | – | – | – | – | – | – | – | – | – | – |
| C=CC(=O)NCCCN(C)c1nc(N2CCCC2)nc2cc(OC)c(OC)cc12 [compound 4, N-(3-((6,7-Dimethoxy-2-(pyrrolidin-1-yl)quinazolin-4-yl)(methyl)amino)propyl)acrylamide] | – | – | did not covalently modify SETD8 | inactive | – | – | – | – | – | – | – | – | – | – | – |
| C=CC(=O)NCCCNc1nc(N2CCCC2)nc2cc(OC)c(OC)cc12 [compound 3, N-(3-((6,7-Dimethoxy-2-(pyrrolidin-1-yl)quinazolin-4-yl)amino)propyl)acrylamide] | – | – | efficiently forms a single-modified covalent adduct | – | no labeling | did not observe significant reduction | did not form an adduct | not affected | about 10% | formed a single-modified adduct | no labeling | no labeling | 1.2 | selective for SETD8 over 30 other methyltransferases | selective for SETD8 against 28 other methyltransferases |
